Experimental data pooled from the literature.
Protocols differ between the studies behind these lines. pEC50, pIC50: −log10 of the molar value. Values after ≈ are worked out from the molar mass of the structure shown.

The MIC of `c1ccc(CCOc2cc(-c3ccccn3)nc3nncn23)cc1` is reported as over 100 µM (Mycobacterium tuberculosis; microbial growth; H37RV).
`COc1ccc(-c2cc(C(F)(F)F)c3c(N)c(C(=O)NC4COC4)sc3n2)cc1` has a pIC50 of under 4.00 (HepG2; cell growth or viability; 72 h).
`Cc1cc(F)cc(C)c1NC(=N)CC(O)c1cc2c(F)cc(F)cc2c2cc(C(F)(F)F)ccc12` (stereo not shown) gave a pIC50 of 5.20 (HepG2; cell growth or viability, neutral red; 24 h).
The pIC50 of `COc1ccc(-c2cc(C(F)(F)F)c3c(N)c(C(=O)NC45CC6CC(CC(C6)C4)C5)sc3n2)cc1` is reported as under 4.00 (HepG2; cell growth or viability; 72 h).
For `NC(=S)c1cncc(Cn2c(=S)[nH]c3ccc(Cl)cc3c2=O)c1`, the MIC90 was over 100 µM (Mycobacterium tuberculosis; microbial growth; H37RV).
The pIC50 of `Nc1c(C(=O)NCc2ccccc2)sc2nc(-c3ccccc3)ccc12` is reported as under 4.00 (HepG2; cell growth or viability; 72 h).
With `O=C(Nc1ccc(Cl)cc1)Nc1cccc(-c2cn(Cc3ccc(Br)cc3)nn2)c1` the viability was 13.1% (Huh-7; cell growth or viability, CCK-8; 50 µM, 72 h).
The MIC90 of `O=c1c2cc(Cl)ccc2[nH]c(=S)n1Cc1ccc(-c2nnn[nH]2)nc1` is reported as 87.4 µM (≈ 32.5 µg/mL) (Mycobacterium tuberculosis; microbial growth; H37RV).
For `N.N.[Cl][Pt][Cl]`, the pIC50 was 5.56 (Ramos; cell growth or viability, ATP luminescence; 72 h).
`N=C(CC(O)c1cc2c(F)cc(F)cc2c2cc(C(F)(F)F)ccc12)N1CCC(F)(F)CC1` (stereo not shown) has a pIC50 of 4.80 (HepG2; cell growth or viability, neutral red; 24 h).
The MIC of `COc1ccc(CCNc2cc(-c3ccccn3)nc3cc(Br)nn23)cc1` is reported as 23 µM (≈ 9.76 µg/mL) (Mycobacterium tuberculosis; microbial growth; H37RV).
`O=c1c2nc(Cl)ccc2[nH]c(=S)n1Cc1cccnc1` gave an MIC90 of over 100 µM (Mycobacterium tuberculosis; microbial growth; H37RV).
For `Cc1cccc(NC(=O)c2sc3nc(-c4cccs4)cc(C(F)(F)F)c3c2N)c1C`, the pIC50 was under 4.00 (HepG2; cell growth or viability; 72 h).
With `FC(F)(F)Oc1ccc(CCNc2cc(-c3ccccn3)nc3nncn23)cc1` the MIC was 4 µM (≈ 1.6 µg/mL) (Mycobacterium tuberculosis; microbial growth; H37RV).
`Cc1cccc(NC(=O)c2sc3nc(-c4ccco4)cc(C(F)(F)F)c3c2N)c1C` gave a pIC50 of under 4.00 (HepG2; cell growth or viability; 72 h).
With `COCC(=O)OCc1cc2[nH]c(=S)n(Cc3cccnc3)c(=O)c2cc1Cl` the MIC90 was 2.36 µM (≈ 0.958 µg/mL) (Mycobacterium tuberculosis; microbial growth; H37RV).
With `COC1CN(C(=O)c2sc3ncccc3c2N)C1` the pIC50 was under 4.00 (Mycobacterium tuberculosis; microbial growth; H37RV).
`O=c1c2ccccc2[se]n1-c1ccccc1` gave a pEC50 of 5.43 (Trypanosoma cruzi; parasite growth; Vero; 72 h, intracellular, amastigote).
`N=C(CC(O)c1cc2c(F)cc(F)cc2c2cc(C(F)(F)F)ccc12)Nc1ccc(Br)c(F)c1` (stereo not shown) has a pIC50 of 4.55 (HepG2; cell growth or viability, neutral red; 24 h).
With `O=c1c2cc(Cl)c(CO)cc2[nH]c(=S)n1Cc1cncnc1` the MIC90 was 3.23 µM (≈ 1.08 µg/mL) (Mycobacterium tuberculosis; microbial growth; H37RV).
For `COc1ccc(-c2cc(C(F)(F)F)c3c(N)c(C(=O)NC(C)C4CCCCC4)sc3n2)cc1` (stereo not shown), the pIC50 was under 4.00 (HepG2; cell growth or viability; 72 h).
With `NC(=O)c1cc2[nH]c(=S)n(Cc3cccnc3)c(=O)c2cc1Cl` the MIC90 was 7.1 µM (≈ 2.46 µg/mL) (Mycobacterium tuberculosis; microbial growth; H37RV).
With `N=C(CC(O)c1cc2c(F)cc(F)cc2c2cc(C(F)(F)F)ccc12)NCc1ccc(F)cc1` (stereo not shown) the pIC50 was 5.14 (HepG2; cell growth or viability, neutral red; 24 h).
With `Cc1ccc(CCNc2cc(-c3ccccn3)nc3cc(Br)nn23)cc1` the MIC was 25 µM (≈ 10.2 µg/mL) (Mycobacterium tuberculosis; microbial growth; H37RV).
`O=c1[nH]c2cc(CO)c(Cl)cc2c(=O)n1Cc1cncnc1` gave an MIC90 of 34.5 µM (≈ 11 µg/mL) (Mycobacterium tuberculosis; microbial growth; H37RV).
